Data from ChEMBL document CHEMBL4138145, “Cyclic Cystine-Bridged Peptides from the Marine Sponge Clathria basilana Induce Apoptosis in Tumor Cells and Depolarize the Bacterial Cytoplasmic Membrane” (J Nat Prod, 2017).
The source made the active and inactive calls. No cut-off for these calls is given here. Where a SMILES comes first, the peptide text is derived from it. Bridges are numbered along the chain shown (N, C = ends). [ ]: non-standard residue; d: D form. The star is where a group is joined. Ileψ(thiazoline)Cys = CC[C@H](C)[C@H](N)C1=N[C@H](C(=O)*)CS1; pGlu = O=C1CC[C@@H](C(=O)O)N1; dOrn = NCCC[C@@H](N)C(=O)O; X2 = C(=C\c1ccccc1)/N*; X4 = C(=C/c1ccccc1)/N*

Key:
[1] = test system: Mycobacterium tuberculosis; test: Antimicrobial activity against Mycobacterium tuberculosis H37Rv up to 100 uM after 5 days by resazurin dye based assay; format: functional, organism-based
Procedure, shortened: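 M. tuberculosis H37Rv was grown aerobically at 37 °C in Middlebrook 7H9 with ADS enrichment, 0.5% glycerol and 0.05% tyloxapol, then precultured to log phase (OD600 0.5−1). Cells were seeded at 1 × 10^5 per well on 2-fold dilutions over 100−0.78 μM and held 5 days at 37 °C. Resazurin was added for 16 h at ambient temperature, then cells were formalin-fixed and fluorescence read (ex 540, em 590 nm). Growth is relative to rifampicin (0%) and DMSO (100%).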

[2] = test system: A2780; test: Cytotoxicity against human A2780 cells assessed as reduction in cell viability up to 10 uM after 72 hrs by MTT assay; format: functional, cell-based
Procedure, shortened: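 A2780 ovarian carcinoma cells were grown in RPMI-1640 with 10% FBS, penicillin and streptomycin, about 9000 cells/well, preincubated overnight. Increasing compound concentrations were applied for 72 h, then MTT was added. Absorbance read at 544 nm minus the 690 nm reference.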

[3] = test system: Ramos; test: Cytotoxicity against human Ramos cells assessed as reduction in cell viability up to 10 uM after 24 hrs by MTT assay; format: functional, cell-based
Procedure, shortened: (§1)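 Suspension cells at 5 × 10^5 cells/mL, exposed 24 h to varying compound concentrations; 0.1% v/v DMSO as negative control. MTT added to 1 mg/mL final for 60 min, cells pelleted, formazan extracted in DMSO for 25 min at rt, A570 read with 650 nm reference. Viability relative to DMSO set at 100%; IC50 from fitted curves.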

[4] = species: Homo sapiens; test: Cytotoxicity against human Jurkat 16 cells assessed as reduction in cell viability up to 10 uM after 24 hrs by MTT assay; format: functional, cell-based; procedure, shortened: as §1
[5] = test system: NOMO-1; test: Cytotoxicity against human NOMO1 cells assessed as reduction in cell viability up to 10 uM after 24 hrs by MTT assay; format: functional, cell-based; procedure, shortened: as §1
[6] = test system: HL-60; test: Cytotoxicity against human HL60 cells assessed as reduction in cell viability up to 10 uM after 24 hrs by MTT assay; format: functional, cell-based; procedure, shortened: as §1
[7] = test system: Klebsiella pneumoniae; test: Antimicrobial activity against Klebsiella pneumoniae after 16 to 20 hrs by broth micro dilution method; format: functional, organism-based
Procedure, shortened: (§2)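 Broth microdilution per CLSI in cation-adjusted Mueller-Hinton broth. Inoculum made by direct colony suspension, 5 × 10^5 CFU/mL final, added to serial 2-fold compound dilutions. Plates kept 16–20 h at 37 °C in ambient air. MIC is the lowest concentration with no visible growth. Strains are ATCC CLSI quality-control strains; A. baumannii 09987 is a Bonn clinical isolate.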

[8] = test system: Klebsiella aerogenes; test: Antimicrobial activity against Enterobacter aerogenes after 16 to 20 hrs by broth micro dilution method; format: functional, organism-based; procedure, shortened: as §2
[9] = test system: Escherichia coli; test: Antimicrobial activity against Escherichia coli after 16 to 20 hrs by broth micro dilution method; format: functional, organism-based; procedure, shortened: as §2
[10] = test system: Pseudomonas aeruginosa; test: Antimicrobial activity against Pseudomonas aeruginosa after 16 to 20 hrs by broth micro dilution method; format: functional, organism-based; procedure, shortened: as §2
[11] = test system: Acinetobacter baumannii; test: Antimicrobial activity against Acinetobacter baumannii isolate 09987 after 16 to 20 hrs by broth micro dilution method; format: functional, organism-based; procedure, shortened: as §2
[12] = test system: Bacillus subtilis; test: Induction of cell envelope stress in Bacillus subtilis isolate 1S34 assessed as increase in liaI promoter activity at 30 ug after 14 to 18 hrs by beta-galactosidase reporter gene assay; format: functional, organism-based
Procedure, shortened: (§3)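 B. subtilis 1S34 β-galactosidase promoter reporters were grown in LB with spectinomycin (50 μg/mL) to stationary phase. Cells were set at 3 × 10^7 CFU/mL in LB soft agar (0.7%) containing X-Gal (150 μg/mL). Test compounds were spotted on the plates, with reference antibiotic discs as positive controls. Plates were incubated 14−18 h at 30 °C and read for promoter induction (blue colour).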

[13] = test system: Bacillus subtilis; test: Induction of RNA damage in Bacillus subtilis isolate 1S34 assessed as increase in helD promoter activity at 30 ug after 14 to 18 hrs by beta-galactosidase reporter gene assay; format: functional, organism-based; procedure, shortened: as §3
[14] = test system: Bacillus subtilis; test: Induction of cell envelope stress in Bacillus subtilis isolate 1S34 assessed as increase in ypuA promoter activity at 30 ug after 14 to 18 hrs by beta-galactosidase reporter gene assay; format: functional, organism-based; procedure, shortened: as §3
[15] = test system: Bacillus subtilis; test: Induction of DNA damage in Bacillus subtilis isolate 1S34 assessed as increase in yorB promoter activity at 30 ug after 14 to 18 hrs by beta-galactosidase reporter gene assay; format: functional, organism-based; procedure, shortened: as §3
[16] = test system: Bacillus subtilis; test: Induction of translation arrest in Bacillus subtilis isolate 1S34 assessed as increase in bmrC promoter activity at 30 ug after 14 to 18 hrs by beta-galactosidase reporter gene assay; format: functional, organism-based
Procedure, shortened: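 The bmrC promoter reporter in B. subtilis 1S34 was embedded at 3 × 10^7 CFU/mL in Belitzky minimal medium soft agar containing X-Gal (150 μg/mL). Test compounds were spotted, with reference antibiotic discs as positive controls. Plates were incubated at 37 °C and read for promoter-driven β-galactosidase induction.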

[17] = test system: Bacillus subtilis; test: Induction of cell envelope stress in Bacillus subtilis isolate 1S34 assessed as increase in liaI promoter activity at 10 ug after 14 to 18 hrs by beta-galactosidase reporter gene assay; format: functional, organism-based
Procedure, shortened: (§4)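 Agar-based β-galactosidase promoter-reporter assay. B. subtilis 1S34 grown to stationary phase in LB with spectinomycin 50 μg/mL, then set at 3 × 10^7 CFU/mL in LB soft agar (0.7%) containing X-Gal 150 μg/mL. Test compounds spotted at 20 nmol; reference antibiotics given on paper discs (5–30 μg). Plates read for promoter induction after 14–18 h at 30 °C.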

[18] = test system: Bacillus subtilis; test: Induction of cell envelope stress in Bacillus subtilis isolate 1S34 assessed as increase in ypuA promoter activity at 10 ug after 14 to 18 hrs by beta-galactosidase reporter gene assay; format: functional, organism-based; procedure, shortened: as §4
[19] = test system: Bacillus subtilis; test: Induction of DNA damage in Bacillus subtilis isolate 1S34 assessed as increase in yorB promoter activity at 10 ug after 14 to 18 hrs by beta-galactosidase reporter gene assay; format: functional, organism-based; procedure, shortened: as §4
[20] = test system: Bacillus subtilis; test: Induction of RNA damage in Bacillus subtilis isolate 1S34 assessed as increase in helD promoter activity at 10 ug after 14 to 18 hrs by beta-galactosidase reporter gene assay; format: functional, organism-based; procedure, shortened: as §4
[21] = test system: Bacillus subtilis; test: Induction of translation arrest in Bacillus subtilis isolate 1S34 assessed as increase in bmrC promoter activity at 10 ug after 14 to 18 hrs by beta-galactosidase reporter gene assay; format: functional, organism-based
[22] = test system: Bacillus subtilis; test: Induction of DNA damage in Bacillus subtilis isolate 1S34 assessed as increase in yorB promoter activity at 5 ug after 14 to 18 hrs by beta-galactosidase reporter gene assay; format: functional, organism-based; procedure, shortened: as §4
[23] = test system: Bacillus subtilis; test: Induction of cell envelope stress in Bacillus subtilis isolate 1S34 assessed as increase in liaI promoter activity at 5 ug after 14 to 18 hrs by beta-galactosidase reporter gene assay; format: functional, organism-based; procedure, shortened: as §4
[24] = test system: Bacillus subtilis; test: Induction of cell envelope stress in Bacillus subtilis isolate 1S34 assessed as increase in ypuA promoter activity at 5 ug after 14 to 18 hrs by beta-galactosidase reporter gene assay; format: functional, organism-based; procedure, shortened: as §4
[25] = test system: Bacillus subtilis; test: Induction of RNA damage in Bacillus subtilis isolate 1S34 assessed as increase in helD promoter activity at 5 ug after 14 to 18 hrs by beta-galactosidase reporter gene assay; format: functional, organism-based; procedure, shortened: as §4
[26] = test system: Bacillus subtilis; test: Induction of translation arrest in Bacillus subtilis isolate 1S34 assessed as increase in bmrC promoter activity at 5 ug after 14 to 18 hrs by beta-galactosidase reporter gene assay; format: functional, organism-based

Row | Structure (SMILES) | Activity [1] | Activity [2] | Activity [3] | Activity [4] | Activity [5] | Activity [6] | Activity [7] | Activity [8] | Activity [9] | Activity [10] | Activity [11] | also measured
1 | CC(C)[C@H](N)C(=O)N/C=C/c1ccccc1 | inactive | inactive | inactive | inactive | inactive | inactive | inactive | inactive | inactive | inactive | inactive | –
2 | CN[C@H](CC(C)C)C(=O)N[C@H]1C(=O)N[C@@H](CC(N)=O)C(=O)N[C@H]2C(=O)N[C@H]3C(=O)N[C@H](C(=O)N[C@H](C(=O)O)c4cc(O)cc(O)c4-c4cc3ccc4O)[C@H](O)c3ccc(c(Cl)c3)Oc3cc2cc(c3O[C@@H]2O[C@H](CO)[C@@H](O)[C@H](O)[C@H]2O[C@H]2C[C@](C)(N)[C@H](O)[C@H](C)O2)Oc2ccc(cc2Cl)[C@H]1O | – | – | – | – | – | – | – | – | – | – | – | Activity [12]: Active; Activity [13]: Active; Activity [14]: Active; Activity [15]: Active; Activity [16]: Active
3 | CO[C@H]1/C=C/O[C@@]2(C)Oc3c(C)c(O)c4c(O)c(c(/C=N/N5CCN(C)CC5)c(O)c4c3C2=O)NC(=O)/C(C)=C\C=C\[C@H](C)[C@H](O)[C@@H](C)[C@@H](O)[C@@H](C)[C@H](OC(C)=O)[C@@H]1C | – | – | – | – | – | – | – | – | – | – | – | Activity [12]: Active; Activity [13]: Active; Activity [14]: Active; Activity [15]: Active; Activity [16]: Active
4 | O=C(N[C@H](CO)[C@H](O)c1ccc([N+](=O)[O-])cc1)C(Cl)Cl | – | – | – | – | – | – | – | – | – | – | – | Activity [17]: Active; Activity [18]: Active; Activity [19]: Active; Activity [20]: Active; Activity [21]: Active
5 | O=C(O)c1cn(C2CC2)c2cc(N3CCNCC3)c(F)cc2c1=O | – | – | – | – | – | – | – | – | – | – | – | Activity [22]: Active; Activity [23]: Active; Activity [24]: Active; Activity [25]: Active; Activity [26]: Active
6 | CC(C)C[C@@H]1NC(=O)[C@@H]2CCCN2C(=O)[C@@H]2CCCN2C(=O)[C@@H](NC(=O)[C@@H]2CCC(=O)N2)CSSC[C@@H](C(=O)N2CCC[C@H]2C(N)=O)NC1=O ([pGlu]CPPLCP-NH2; disulfide 2-6) | inactive | inactive | inactive | inactive | inactive | inactive | inactive | inactive | inactive | inactive | inactive | –
7 | CC[C@H](C)[C@H](NC(=O)[C@@H]1CCC(=O)N1)C(=O)N[C@@H](CC(C)C)C(=O)N[C@H]1CSSC[C@@H](C(=O)N/C=C/c2ccccc2)NC(=O)[C@H](Cc2ccccc2)NC(=O)[C@@H]2CCCN2C(=O)[C@@H]2CCCN2C1=O ([pGlu]ILCPPFC-X2; disulfide 4-8) | inactive | inactive | inactive | inactive | inactive | inactive | inactive | inactive | inactive | inactive | inactive | –
8 | CC[C@H](C)[C@H](NC(=O)[C@@H]1CCC(=O)N1)C(=O)N[C@@H](CC(C)C)C(=O)N[C@H]1CSSC[C@@H](C(=O)N/C=C\c2ccccc2)NC(=O)[C@H](Cc2ccccc2)NC(=O)[C@@H]2CCCN2C(=O)[C@@H]2CCCN2C1=O ([pGlu]ILCPPFC-X4; disulfide 4-8) | – | inactive | inactive | inactive | inactive | inactive | – | – | – | – | – | –
9 | CC[C@H](C)[C@H](N)C1=N[C@H](C(=O)N[C@@H](CC(C)C)C(=O)N[C@H](CCC(=O)O)C(=O)N[C@H](C(=O)N[C@H]2CCCCNC(=O)[C@H](CC(N)=O)NC(=O)[C@@H](CC(=O)O)NC(=O)[C@H](Cc3cnc[nH]3)NC(=O)[C@@H](Cc3ccccc3)NC(=O)[C@H]([C@@H](C)CC)NC(=O)[C@@H](CCCN)NC2=O)[C@@H](C)CC)CS1 ({Ileψ(thiazoline)Cys}-L[dE]IK[dOrn]I[dF]H[dD]N; lactam 4-C) | – | – | – | – | – | – | – | – | – | – | – | Activity [17]: Active; Activity [18]: Active; Activity [19]: Active; Activity [20]: Active; Activity [21]: Active
